Measured values collected from several papers.
Each line is one published result; the experiments were not run side by side. ≈ marks a conversion by molar mass, not a printed value.

| SMILES | tested on | assay | system | conditions | endpoint | value |
| --- | --- | --- | --- | --- | --- | --- |
| O=C1C(=Nc2cccc(Cl)c2)c2ccccc2N1Cc1ccc([N+](=O)[O-])cc1 | B16 | cell growth or viability, MTT |  | 48 h | IC50 | 0.55 µM |
| C[C@H]1[C@H](NC(=O)/C(=N\OC(C)(C)C(=O)O)c2csc(N)n2)C(=O)N1S(=O)(=O)O | Acinetobacter baumannii | microbial growth, broth dilution | ATCC19606 |  | MIC | 16 µg/mL (≈ 36.7 µM) |
| O=C1C(=Nc2ccc(Cl)cc2)c2ccccc2N1Cc1cccc(Cl)c1 | B16 | cell growth or viability, MTT |  | 48 h | IC50 | 1.56 µM |
| O=C1OC[C@H]2OC(O)[C@H](O)[C@@H](O)[C@@H]2OC(=O)c2cc(O)c(O)c(O)c2-c2c(O)c(O)c3oc(=O)c4c(c(O)c(O)c5oc(=O)c2c3c54)-c2c1cc(O)c(O)c2O (mixture of isomers) | Streptococcus gordonii | microbial growth, broth dilution |  | 24 h | MIC | 200 µg/mL |
| CCC(C(=O)N1C(=O)C(=Nc2ccc(Cl)cc2Br)c2ccccc21)c1ccccc1 (centres unmarked) | B16 | cell growth or viability, MTT |  | 48 h | IC50 | 27.1 µM |
| CNC(C)C1CCC(N)C(OC2C(N)CC(N)C(OC3OCC(C)(O)C(NC)C3O)C2O)O1 (centres unmarked) | Acinetobacter baumannii | microbial killing, broth dilution | ATCC19606 | 24 h | MBC | 32 mM (≈ 15.3 mg/mL) |
| CN(C)CCNC(=O)c1ccc(-c2nc3ccc4[nH]ncc4c3c3c2CCCC3)cc1 | G-361 | cell growth or viability |  | 72 h | GI50 | 3.5 µM |
| C[C@@H]1O[C@@H](OC[C@H]2O[C@@H](Oc3c(-c4ccc(O)c(O)c4)oc4cc(O)cc(O)c4c3=O)[C@H](O)[C@@H](O)[C@@H]2O)[C@H](O)[C@H](O)[C@H]1O | Streptococcus gordonii | microbial growth, disc diffusion |  | 500 µg/disc | inhibition zone | 13 mm |
| CN(C)[C@@H]1C(O)=C(C(N)=O)C(=O)[C@@]2(O)C(O)=C3C(=O)c4c(O)cccc4[C@@](C)(O)[C@H]3C[C@@H]12 | Acinetobacter baumannii | microbial growth, broth dilution | ATCCBAA1605 |  | MIC | > 64 µg/mL |
| Cc1n[nH]c2ccc3nc(-c4ccc(C(=O)NCCN(C)C)cc4F)c4c(c3c12)CCCC4 | G-361 | cell growth or viability |  | 72 h | GI50 | 1.58 µM |
| O=C1C(=Nc2ccc(Cl)cc2)c2ccccc2N1Cc1ccc(Br)cc1 | B16 | cell growth or viability, MTT |  | 48 h | IC50 | 14.1 µM |
| CO/N=C(\C(=O)N[C@@H]1C(=O)N2C(C(=O)O)=CCS[C@H]12)c1csc(N)n1 | Acinetobacter baumannii | microbial growth, broth dilution | ATCC19606 |  | MIC | 16 µg/mL (≈ 41.7 µM) |
| O=c1oc2c(O)c(O)cc3c(=O)oc4c(O)c(O)cc1c4c23 | Streptococcus gordonii | microbial growth, disc diffusion |  | 500 µg/disc | inhibition zone | 16 mm |
| C[C@@H](O)[C@H]1C(=O)N2C(C(=O)O)=C(SCCN=CN)C[C@H]12 | Acinetobacter baumannii | microbial growth, broth dilution | ATCC19606 |  | MIC | 1 µg/mL (≈ 3.34 µM) |
| Oc1cc(O)c2c(c1)O[C@H](c1cc(O)c(O)c(O)c1)[C@@H](O)C2 | Streptococcus gordonii | microbial growth, disc diffusion |  | 500 µg/disc | inhibition zone | 11.6 mm |
| O=C1Nc2ccccc2C1=Nc1ccccc1Br | B16 | cell growth or viability, MTT |  | 48 h | IC50 | > 100 µM |
| O=C(O[C@@H]1O[C@@H]2COC(=O)c3cc(O)c(O)c(O)c3-c3c(cc(O)c(O)c3O)C(=O)O[C@H]([C@H]1O)[C@@H]2O)c1cc(O)c(O)c(O)c1 | Streptococcus gordonii | microbial growth, disc diffusion |  | 500 µg/disc | inhibition zone | 14 mm |
| CNC(C)C1CCC(N)C(OC2C(N)CC(N)C(OC3OCC(C)(O)C(NC)C3O)C2O)O1 (centres unmarked) | Acinetobacter baumannii | microbial growth, broth dilution | ATCC19606 |  | MIC | 16 µg/mL (≈ 33.5 µM) |
| O=C1Nc2ccccc2C1=Nc1ccc(Cl)cc1 | B16 | cell growth or viability, MTT |  | 48 h | IC50 | 32.6 µM |
| Cc1n[nH]c2ccc3nc(-c4ccc(C(=O)NCCN(C)C)cc4)c4c(c3c12)CCCC4 | G-361 | cell growth or viability |  | 72 h | GI50 | 3.49 µM |
| Cc1cccc(N=C2C(=O)Nc3ccccc32)c1 | B16 | cell growth or viability, MTT |  | 48 h | IC50 | 51.9 µM |
| FC(F)(F)c1ccc(-c2cc(CNc3cccc4cccnc34)on2)cc1 | Z-138 | cell growth or viability, MTS |  | 72 h | IC50 | 85.9 µM |
| C[C@@H](O)[C@H]1C(=O)N2C(C(=O)O)=C(S[C@@H]3CN[C@H](C(=O)N(C)C)C3)[C@H](C)[C@H]12 | Acinetobacter baumannii | microbial growth, broth dilution | ATCCBAA1605 |  | MIC | 16 µg/mL (≈ 41.7 µM) |
| O=C1C(=Nc2ccccc2I)c2ccccc2N1Cc1ccc([N+](=O)[O-])cc1 | B16 | cell growth or viability, MTT |  | 48 h | IC50 | 0.27 µM |
| O=C1O[C@H]2[C@@H]3OC(=O)c4cc(O)c(O)c(O)c4-c4c(O)c(O)c5oc(=O)c6c(c(O)c(O)c7oc(=O)c4c5c76)-c4c(cc(O)c(O)c4O)C(=O)OC[C@H]3OC(O)[C@@H]2OC(=O)c2cc(O)c(O)c(O)c2-c2c1cc(O)c(O)c2O (mixture of isomers) | Streptococcus gordonii | microbial growth, disc diffusion |  | 500 µg/disc | inhibition zone | 14.2 mm |
| CCCCCCC#Cc1cncc(-c2nnc(SCc3cc([N+](=O)[O-])cc([N+](=O)[O-])c3)n2CCCN)c1 | Acinetobacter baumannii | microbial growth, broth dilution | ATCC17978 |  | MIC | 32 µg/mL (≈ 61.1 µM) |
